Results gathered from unrelated publications.
Compare with care: the assays were run in different laboratories.
Cell line: Vero
Effect on: cell growth or viability

Compound | assay | conditions | CC50
Fc1ccccc1NCc1ccc(Oc2ccccn2)cc1 | MTT | 72 h | > 300 µM
CC(C(=O)O)N1c2nc(-c3ccc(Cl)cc3)c(C#N)c(=O)n2NC1(C)c1ccccc1O (stereo not drawn) | MTT | 72 h | 250 µg/mL
Cc1cccc(NCc2ccc(Oc3ccccn3)cc2)c1 | MTT | 72 h | > 300 µM
O=C(Nc1ccc(Br)c(C(F)(F)F)c1)c1ccccc1O | MTT | 72 h | < 5 µg/mL
COc1ccc(NCc2ccc(Oc3ccccn3)cc2)cc1 | MTT | 72 h | > 300 µM
CC(C(=O)O)N1c2nc(-c3ccc(Cl)cc3)c(C#N)c(=O)n2NC1c1ccccc1O (stereo not drawn) | MTT | 72 h | 500 µg/mL
O=C(Nc1ccc(Cl)c(C(F)(F)F)c1)c1ccccc1O | MTT | 72 h | < 10 µg/mL
Clc1ccccc1NCc1ccc(Oc2ccccn2)cc1 | MTT | 72 h | > 300 µM
CC(=O)C1=C(C)N2NC(C)(c3ccccc3O)N(C(Cc3c[nH]c4ccccc34)C(=O)O)C2=NC1c1ccc(Cl)cc1 (stereo not drawn) | MTT | 72 h | 500 µg/mL
Brc1ccc(NCc2ccc(Oc3ccccn3)cc2)cc1 | MTT | 72 h | > 300 µM
COc1ccc(CN2C(=O)c3ccccc3C2CB2OC(C)(C)C(C)(C)O2)cc1 (stereo not drawn) | – | – | 2.3 µM
NC(=O)c1ncn([C@@H]2O[C@H](CO)[C@@H](O)[C@H]2O)n1 | MTT | 72 h | > 200 µM
O=C(Nc1cccc(C(F)(F)F)c1)c1cc(Cl)ccc1O | MTT | 72 h | < 5 µg/mL
COC(=O)N[C@@H](C[S+]([O-])Cc1ccccc1)C(=O)N1CCC[C@H]1c1ncc(-c2ccc(-c3ccc(-c4cnc([C@@H]5CCCN5C(=O)[C@@H](NC(=O)OC)C(C)C)[nH]4)cc3)cc2)[nH]1 (stereo partly drawn) | – | – | 4 µM
COC(=O)N[C@H](C(=O)N1CCC[C@H]1c1nc(-c2ccc(-c3ccc(-c4c[nH]c([C@@H]5CCCN5C(=O)[C@@H](NC(=O)OC)C(C)C)n4)cc3)cc2)c[nH]1)C(C)C | – | – | 26 µM
CCOC(=O)C1=C(C)N2NC(c3ccccc3O)N(C(Cc3c[nH]c4ccccc34)C(=O)O)C2=NC1c1ccc(Cl)cc1 (stereo not drawn) | MTT | 72 h | 250 µg/mL
CC1(C)OB(CC2c3ccccc3C(=O)N2C2CCCCC2)OC1(C)C (stereo not drawn) | – | – | 175 µM
O=C(Nc1ccc(Br)cc1)c1cc(Cl)ccc1O | MTT | 72 h | 10 µg/mL
Brc1cccc(NCc2ccc(Oc3ccccn3)cc2)c1 | MTT | 72 h | > 300 µM
O=C(Nc1ccc(F)c(Cl)c1)c1cc(Cl)ccc1O | MTT | 72 h | < 5 µg/mL
COC(=O)N[C@H](C(=O)N1C[C@H](N=[N+]=[N-])C[C@H]1c1ncc(-c2ccc(-c3ccc(-c4cnc([C@@H]5C[C@@H](N=[N+]=[N-])CN5C(=O)[C@@H](NC(=O)OC)C(C)C)[nH]4)cc3)cc2)[nH]1)C(C)C | – | – | > 100 µM
